From ChEMBL document CHEMBL1147330, “Cytotoxic and antimalarial bisbenzylisoquinoline alkaloids from Cyclea barbata” (1993)
Values after ≈ are worked out from the molar mass of the structure shown.

What was measured:
Type in all cases: functional
Plasmodium falciparum [1] = experiment: Antimalarial activity against chloroquine-sensitive Plasmodium falciparum D6 infected type A+ human erythrocytes by [3H]hypoxanthine uptake; conditions: read-out: ED50 (the source's name)
Outline: (§1)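 P. falciparum (chloroquine-sensitive D-6, chloroquine-resistant W-2) in type A+ human erythrocytes, 6% hematocrit, RPMI-1640 with 32 mM NaHCO3, 25 mM HEPES, 10% heat-inactivated A+ human plasma; 5% O2/5% CO2/90% N2, 37°. Test compounds in duplicate at 125,000–3 ng/ml; quinine control 250–0.3 ng/ml. ED50 = 50% inhibition of parasite [3H]hypoxanthine incorporation vs zero-drug controls, by non-linear regression.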

Plasmodium falciparum [2] = experiment: Antimalarial activity against chloroquine-resistant Plasmodium falciparum W2 infected type A+ human erythrocytes by [3H]hypoxanthine uptake; conditions: read-out: ED50 (the source's name); outline: as §1
[3] = Cytotoxicity against human multidrug-sensitive KB3 cells; conditions: read-out: ED50 (the source's name)
[4] = Cytotoxicity against human multidrug-resistant KBV1 cells; conditions: KB-V1, read-out: ED50 (the source's name)
P388 = experiment: Cytotoxicity against mouse P388 cells; conditions: read-out: ED50 (the source's name)

| SMILES | EC50 (Plasmodium falciparum [1]) [µg/mL] | EC50 (Plasmodium falciparum [2]) [µg/mL] | EC50 [3] [µg/mL] | EC50 [4] [µg/mL] | EC50 (P388) [µg/mL] |
| --- | --- | --- | --- | --- | --- |
| COc1ccc2cc1Oc1ccc(cc1)C[C@H]1c3cc(c(OC)cc3CCN1C)Oc1c(O)c(OC)cc3c1[C@@H](C2)N(C)CC3 | 0.0651 (≈ 0.107 µM) | 0.078 (≈ 0.128 µM) | 3.4 (≈ 5.59 µM) | 11 (≈ 18.1 µM) | 0.36 (≈ 0.591 µM) |
| COc1ccc2cc1Oc1ccc(cc1)C[C@H]1c3c(cc(OC)c(O)c3Oc3cc4c(cc3OC)CCN(C)[C@H]4C2)CCN1C | 0.029 (≈ 0.0476 µM) | 0.0406 (≈ 0.0667 µM) | 2.2 (≈ 3.61 µM) | 4.4 (≈ 7.23 µM) | 0.57 (≈ 0.936 µM) |
| COc1ccc2cc1Oc1ccc(cc1)C[C@@H]1c3cc(c(OC)cc3CCN1C)Oc1c(O)c(OC)cc3c1[C@@H](C2)N(C)CC3 | 0.0527 (≈ 0.0866 µM) | 0.164 (≈ 0.269 µM) | 9.8 (≈ 16.1 µM) | 11 (≈ 18.1 µM) | 0.25 (≈ 0.411 µM) |
| COc1ccc2cc1Oc1ccc(cc1)C[C@H]1c3cc(c(OC)cc3CCN1C)Oc1c(OC)c(OC)cc3c1[C@H](C2)N(C)CC3 [FANCHININ] | 0.179 (≈ 0.287 µM) | 0.16 (≈ 0.257 µM) | 2.1 (≈ 3.37 µM) | 3.7 (≈ 5.94 µM) | 0.4 (≈ 0.642 µM) |
| COc1ccc2cc1Oc1ccc(cc1)C[C@H]1c3c(cc(OC)c(O)c3Oc3cc4c(cc3OC)CCN(C)[C@@H]4C2)CCN1C [HOMOAROMOLINE] | 0.232 (≈ 0.381 µM) | 0.451 (≈ 0.741 µM) | 3.6 (≈ 5.91 µM) | 15 (≈ 24.6 µM) | 0.31 (≈ 0.509 µM) |
| C=C[C@H]1CN2CC[C@H]1C[C@H]2[C@H](O)c1ccnc2ccc(OC)cc12 [QUININE] | 0.0076 (≈ 0.0234 µM) | 0.0308 (≈ 0.0949 µM) | > 20 | > 20 | > 5 |
